From ChEMBL document CHEMBL1157107, “Gastroprotective effect of carnosic acid gamma-lactone derivatives” (J Nat Prod, 2010) come the findings set out here.

For experiment [1], the system named is Mus musculus. The experiment can be described thus: Gastroprotective activity in Swiss albino mouse assessed as reduction in HCl/EtOH-induced gastric lesions at 40 mg/kg, po dosed 50 mins before HCl/EtOH challenge measured after 1 hr relative to control. The class given is functional, Stomach. Details: scale not given: the % may be the effect or the level left. In outline: (§1)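 Male Swiss albino mice (30 ± 3 g) were randomized into groups of 7 and fasted 24 h with free water, then dosed orally. Controls received 12% Tween 80. Mice were killed 1 h after HCl/EtOH. Stomachs were inflated with saline, fixed in 5% formalin for 30 min and opened along the greater curvature. Lesion index was the summed lesion length (mm), compared with controls by ANOVA/Dunnett.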

The test system of another experiment is MRC5. In words: Cytotoxicity against human MRC5 cells after 24 hrs by neutral red uptake assay. The format is cell-based. To be noted: MRC5, 24 h. In outline: (§2)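 Confluent monolayers, seeded at 25 000 cells/mL, were used. MRC-5 and Hep G2 were grown in MEM and AGS in Ham F-12, all with 10% heat-inactivated FBS at 37 °C and 5% CO₂. Cells were exposed for 24 h to 0–1000 µM compound with 1% DMSO final. Viability was read by neutral red uptake as % of control, with quadruplicates in three separate experiments. IC50 was read graphically from dose-response curves.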

A further experiment relates to AGS. In words: Cytotoxicity against human AGS cells after 24 hrs by neutral red uptake assay. The class given is cell-based. Put shortly: as §2
The next experiment has as its system HepG2. The experiment can be described thus: Cytotoxicity against human HepG2 cells after 24 hrs by neutral red uptake assay. The class given is cell-based. As to conditions: HepG2, 24 h. In outline: as §2
The test system of experiment [2] is Mus musculus. In words: Gastroprotective activity in Swiss albino mouse assessed as reduction in HCl/EtOH-induced gastric lesions at 20 mg/kg, po dosed 50 mins before HCl/EtOH challenge measured after 1 hr relative to control. The format is functional, Stomach. Also on record: scale not given: the % may be the effect or the level left. Put shortly: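 Male Swiss albino mice (30 ± 3 g) were randomised into groups of 7 and fasted 24 h with free water. Dosing was oral at 10, 20 or 40 mg/kg; controls received 12% Tween 80. Mice were killed 1 h after HCl/EtOH, and stomachs were saline-inflated, fixed in 5% formalin for 30 min and opened. Lesion index is the summed lesion length (mm); % reduction is versus control. ANOVA with Dunnett's test.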

Experiment [3] relates to Mus musculus. The experiment can be described thus: Gastroprotective activity in Swiss albino mouse assessed as reduction in HCl/EtOH-induced gastric lesions at 10 mg/kg, po dosed 50 mins before HCl/EtOH challenge measured after 1 hr relative to control. The class given is functional, Stomach. Details: scale not given: the % may be the effect or the level left. In outline:
as §1

Regarding `CC(C)c1cc2c3c(c1OC(=O)CCCc1c[nH]c4ccccc14)OC(=O)[C@@]31CCCC(C)(C)[C@@H]1CC2`, the Activity in the experiment with Mus musculus [1] is 50%. The half-maximal inhibitory concentration (IC50) in the experiment with MRC5 came out at 54.5 µM; in the experiment with AGS, 46.8 µM; in the experiment with HepG2, 120 µM.
`CC(C)c1cc2c3c(c1OC(=O)CCl)OC(=O)[C@@]31CCCC(C)(C)[C@@H]1CC2`: in the experiment on Mus musculus [1], the Activity stood at 81%. Further, the half-inhibitory concentration (IC50) was determined as 130 µM in the experiment on MRC5, 103 µM in the experiment with AGS and 203 µM in the experiment on HepG2.
Turning to `CCCCC/C=C/C/C=C/CCCCCCCC(=O)Oc1c(C(C)C)cc2c3c1OC(=O)[C@@]31CCCC(C)(C)[C@@H]1CC2`, the Activity with Mus musculus [1] is 45%. In addition, the 50% inhibitory concentration (IC50) in the experiment with MRC5 was determined as 293 µM; with AGS, 253 µM; with HepG2 it was 289 µM.
As for `CC(C)c1cc2c3c(c1OC(=O)c1ccccc1)OC(=O)[C@@]31CCCC(C)(C)[C@@H]1CC2`, in the experiment on Mus musculus [1], the Activity is listed as 48%. Besides, the IC50 was 512 µM in the experiment with MRC5, 503 µM in the experiment on AGS and 510 µM in the experiment with HepG2.
Taken in the same sequence, the figures for `CC(C)c1cc2c3c(c1OC(=O)CCC(=O)Oc1c(C(C)C)cc4c5c1OC(=O)[C@]51CCCC(C)(C)C1CC4)OC(=O)[C@@]31CCCC(C)(C)[C@@H]1CC2` (stereo partly specified) were 62%, above 1000 µM, 623 µM and above 1000 µM.
Turning to `CC(C)c1cc2c3c(c1OC(=O)Cc1ccccc1)OC(=O)[C@@]31CCCC(C)(C)[C@@H]1CC2`, the Activity in the experiment with Mus musculus [1] is recorded as 44%. The figures for the IC50 with MRC5, in the experiment on AGS and in the experiment on HepG2 were 516 µM, 133 µM and 522 µM, respectively.
Regarding `CCCCCCCCCCCCCCCC(=O)Oc1c(C(C)C)cc2c3c1OC(=O)[C@@]31CCCC(C)(C)[C@@H]1CC2`, the Activity with Mus musculus [1] is reported as 65%. The IC50 in the experiment with MRC5, with AGS and in the experiment with HepG2 was above 1000 µM throughout.
As for `CC(C)c1cc2c3c(c1OC(=O)c1cccnc1)OC(=O)[C@@]31CCCC(C)(C)[C@@H]1CC2`, the Activity in the experiment on Mus musculus [1] worked out at 9%. Also, the IC50 in the experiment with MRC5 is 296 µM; in the experiment on AGS it was 280 µM; in the experiment on HepG2, 264 µM.
For `CC(C)c1cc2c3c(c1OC(=O)Cc1c[nH]c4ccccc14)OC(=O)[C@@]31CCCC(C)(C)[C@@H]1CC2` the same measures were 51%, 109 µM, 85.6 µM and 251 µM.
As for `CCCCCCCCCCCC(=O)Oc1c(C(C)C)cc2c3c1OC(=O)[C@@]31CCCC(C)(C)[C@@H]1CC2`, the Activity with Mus musculus [1] came to 36%. In addition, the IC50 was above 1000 µM with MRC5, 413 µM with AGS and above 1000 µM in the experiment on HepG2.
With `CCCC(=O)Oc1c(C(C)C)cc2c3c1OC(=O)[C@@]31CCCC(C)(C)[C@@H]1CC2`, the Activity in the experiment on Mus musculus [1] stood at 82%. Moreover, the IC50 turned out to be 44.4 µM with MRC5, 99.5 µM in the experiment with AGS and 56.1 µM with HepG2.
Regarding `COc1c(C(C)C)cc2c(c1O)[C@@]1(C(=O)O)CCCC(C)(C)[C@@H]1CC2`, the IC50 with MRC5 turned out to be 54.9 µM; in the experiment with AGS, 45.2 µM; in the experiment with HepG2 it was 43.5 µM.
For the compound `CCCCCCCC/C=C/CCCCCCCC(=O)Oc1c(C(C)C)cc2c3c1OC(=O)[C@@]31CCCC(C)(C)[C@@H]1CC2`, in the experiment on Mus musculus [1], the Activity stood at 70%. The figures for the IC50 with MRC5, in the experiment on AGS and with HepG2 were above 1000 µM, 822 µM and above 1000 µM, respectively.
As for `CC(=O)Oc1c(C(C)C)cc2c3c1OC(=O)[C@@]31CCCC(C)(C)[C@@H]1CC2`, the Activity in the experiment on Mus musculus [1] worked out at 62%. The IC50 with MRC5 stood at 290 µM; with AGS, 275 µM; in the experiment on HepG2, 294 µM.
Consider `CC(C)C(=O)Oc1c(C(C)C)cc2c3c1OC(=O)[C@@]31CCCC(C)(C)[C@@H]1CC2`, for which the Activity in the experiment on Mus musculus [1] was found to be 72%. The IC50 in the experiment on MRC5 turned out to be 119 µM; in the experiment on AGS it was 105 µM; with HepG2, 112 µM.
Taken in the same sequence, the figures for `COc1c(C(C)C)cc2c3c1OC(=O)[C@@]31CCCC(C)(C)[C@@H]1CC2` were 71%, 31.9 µM, 26.7 µM and 58.1 µM.
Consider `Cc1c(OCC(F)(F)F)ccnc1C[S+]([O-])c1nc2ccccc2[nH]1` (stereo unspecified) [LANSOPRAZOLE], for which the Activity in the experiment with Mus musculus [2] was 80%.
As to `CC(C)c1cc2c3c(c1OC(=O)c1ccccc1C(=O)Oc1c(C(C)C)cc4c5c1OC(=O)[C@]51CCCC(C)(C)C1CC4)OC(=O)[C@@]31CCCC(C)(C)[C@@H]1CC2` (stereo partly specified), in the experiment with Mus musculus [1], the Activity worked out at 15%. Further, the IC50 in the experiment with MRC5 was 678 µM; with AGS, 375 µM; with HepG2 it was 611 µM.
`CC(C)c1cc2c3c(c1O)OC(=O)[C@@]31CCCC(C)(C)[C@@H]1CC2`: the figures for the Activity in the experiment on Mus musculus [3], in the experiment on Mus musculus [2] and in the experiment on Mus musculus [1] were 20.8%, 30.6% and 59.5%, respectively. For the same compound, the figures for the IC50 in the experiment on MRC5, in the experiment with AGS and with HepG2 were 293 µM, 246 µM and 240 µM, respectively.
In the case of `CCC(=O)Oc1c(C(C)C)cc2c3c1OC(=O)[C@@]31CCCC(C)(C)[C@@H]1CC2`, the Activity in the experiment on Mus musculus [1] worked out at 59%. For the same compound, the figures for the IC50 in the experiment on MRC5, with AGS and in the experiment on HepG2 were 125 µM, 113 µM and 196 µM, respectively.
Turning to `CC(C)c1cc2c(c(O)c1O)[C@@]1(C(=O)O)CCCC(C)(C)[C@@H]1CC2` [CARNOSIC ACID], the figures for the IC50 in the experiment on MRC5, in the experiment on AGS and in the experiment with HepG2 were 21.8 µM, 89.8 µM and 41.3 µM, respectively.
